Assays:
Type in all cases: functional
[1] = system: Mus musculus; assay: Antiinflammatory activity against carrageenan-induced paw edema in C57BL/6 mouse assessed as increase in paw volume at 100 mg/kg, po administered 1 hr before carrageenan challenge measured 4 hrs after carrageenan challenge relative to control
Method in brief: (§1)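 Male C57BL/6 mice dosed orally at 100 mg/kg as a suspension in 5% carboxymethylcellulose 1 h before challenge. 0.05 ml of 1% w/v carrageenan in 0.9% sterile saline injected subcutaneously into right hind paw plantar region under light anaesthesia. Paw volume by digital plethysmometry immediately and 4 h later. Percent inhibition ± SEM vs vehicle group; diclofenac sodium 100 mg/kg p.o. as standard.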

[2] = system: Mus musculus; assay: Antiinflammatory activity against carrageenan-induced paw edema in C57BL/6 mouse assessed as inhibition of paw edema at 100 mg/kg, po administered 1 hr before carrageenan challenge measured 4 hrs after carrageenan challenge relative to control; method in brief: as §1
[3] = system: Mus musculus; assay: Analgesic activity in C57BL/6 mouse assessed as decrease in acetic acid-induced writhing at 100 mg/kg, po administered 1 hr before acetic acid challenge measured during 30 mins of acetic acid challenge relative to control; set-up: scale not given: the % may be the effect or the level left
Method in brief: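 Male C57BL/6 mice given 100 mg/kg orally (suspension in 5% carboxymethylcellulose) 1 h before i.p. injection of 0.25 ml 0.6% v/v acetic acid. Writhes counted over 30 min after injection. Percent inhibition calculated against mean writhing count of the control group; diclofenac sodium 100 mg/kg p.o. as standard.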

## CC(=O)Nc1ccc(Cc2noc(CCC(=O)O)n2)cc1
[1]
  Activity: 18%
[2]
  inhibition in vivo at 100 mg/kg: 75.3%
[3]
  Activity: 46.43%

## CC(=O)Nc1ccc(Cc2noc(CCC(=O)Nc3ccc(F)cc3F)n2)cc1
[1]
  Activity: 34%
[2]
  inhibition in vivo at 100 mg/kg: 52%
[3]
  Activity: -0.6%

## COc1ccc(NC(=O)CCc2nc(Cc3ccc(NC(C)=O)cc3)no2)cc1
[1]
  Activity: 37%
[2]
  inhibition in vivo at 100 mg/kg: 49.3%
[3]
  Activity: 67.26%

## CC(=O)Nc1ccc(Cc2noc(CCC(=O)Nc3ccccc3F)n2)cc1
[1]
  Activity: 24%
[2]
  inhibition in vivo at 100 mg/kg: 67.1%
[3]
  Activity: -23.21%

## CC(=O)Nc1ccc(Cc2noc(CCC(=O)Nc3ccccc3)n2)cc1
[1]
  Activity: 48%
[2]
  inhibition in vivo at 100 mg/kg: 34.2%
[3]
  Activity: -13.1%

## COc1cccc(NC(=O)CCc2nc(Cc3ccc(NC(C)=O)cc3)no2)c1
[1]
  Activity: 47%
[2]
  inhibition in vivo at 100 mg/kg: 35.6%
[3]
  Activity: -7.14%

## C#Cc1cccc(NC(=O)CCc2nc(Cc3ccc(NC(C)=O)cc3)no2)c1
[1]
  Activity: 11%
[2]
  inhibition in vivo at 100 mg/kg: 84.9%
[3]
  Activity: 61.31%

## CC(=O)Nc1ccc(Cc2noc(CCC(=O)Nc3cccnc3)n2)cc1
[1]
  Activity: 9%
[2]
  inhibition in vivo at 100 mg/kg: 87.7%
[3]
  Activity: 80.95%

## COc1ccccc1NC(=O)CCc1nc(Cc2ccc(NC(C)=O)cc2)no1
[1]
  Activity: 9%
[2]
  inhibition in vivo at 100 mg/kg: 87.7%
[3]
  Activity: 73.81%

## CC(=O)Nc1ccc(Cc2noc(CCC(=O)NCc3ccccc3)n2)cc1
[1]
  Activity: 17%
[2]
  inhibition in vivo at 100 mg/kg: 76.7%
[3]
  Activity: -0.6%

## COc1ccc(NC(=O)CCc2nc(Cc3ccc(NC(C)=O)cc3)no2)cc1F
[1]
  Activity: 29%
[2]
  inhibition in vivo at 100 mg/kg: 60.3%
[3]
  Activity: 36.9%

## CC(=O)Nc1ccc(Cc2noc(CCC(=O)Nc3cccc(C)c3)n2)cc1
[1]
  Activity: 61%
[2]
  inhibition in vivo at 100 mg/kg: 16.4%
[3]
  Activity: 67.26%

## CC(=O)Nc1ccc(Cc2noc(CCC(=O)Nc3ccc(F)cc3)n2)cc1
[1]
  Activity: 26%
[2]
  inhibition in vivo at 100 mg/kg: 64.4%
[3]
  Activity: 67.86%

## CC(=O)Nc1ccc(Cc2noc(CCC(=O)Nc3ccc(C(F)(F)F)cc3)n2)cc1
[1]
  Activity: 46%
[2]
  inhibition in vivo at 100 mg/kg: 37%
[3]
  Activity: 31.55%

## COc1ccc(NC(=O)CCc2nc(Cc3ccc(NC(C)=O)cc3)no2)cc1OC
[1]
  Activity: 3%
[2]
  inhibition in vivo at 100 mg/kg: 95.9%
[3]
  Activity: 80.36%

## O=C([O-])Cc1ccccc1Nc1c(Cl)cccc1Cl.[Na+] [DICLOFENAC SODIUM]
[1]
  Activity: 36%
[2]
  inhibition in vivo at 100 mg/kg: 50.7%
[3]
  Activity: 77.38%

Source: ChEMBL document CHEMBL1153886, “Synthesis, analgesic and anti-inflammatory activities of novel 3-(4-acetamido-benzyl)-5-substituted-1,2,4-oxadiazoles” (2009)
